This passage reports IC50 and Activity results from ChEMBL document CHEMBL1136324, “The total synthesis of an aurone isolated from Uvaria hamiltonii: aurones and flavones as anticancer agents” (Bioorg Med Chem Lett, 2003).

Assay [1] concerns K562. Put plainly: Inhibitory activity against K562 human chronic myelogenous leukemia cell line using MTT assay after 5 days incubation of the compound. It counts as functional, cell-based. The following applies: K562, 120 h. In a few lines:
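K562 cells exposed to drug for 5 days at 37 °C; growth read by MTT assay. IC50 taken as concentration giving 50% inhibition of cell growth.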
(Tetrazolium assays rely on reduction of a dye to a coloured formazan, in cell work by metabolically active cells.)

For a further assay, the target named is Tubulin alpha chain (Sus scrofa, UniProt P02550). Description: Concentration that cause a 50% inhibition in tubulin assembly as measured by an increase in turbidity using microtubule assembly assay.
Assay [2] deals with K562. Put plainly: Effect on G0-G1 phase of the cell cycle by flow cytometry. It counts as functional, Homo sapiens. In short, it runs like this:
(§1)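 Cell-cycle phase distribution measured by flow cytometry in drug-treated cells, compared with untreated control.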
For orientation: Flow cytometry measures light scatter and fluorescence of single cells or particles in a stream.

Assay [3] concerns K562. Put plainly: Effect on G2/M phase of the cell cycle by flow cytometry. The class given is functional, Homo sapiens. In short, it runs like this: as §1
For assay [4], the system named is K562. Put plainly: Effect on S phase of the cell cycle by flow cytometry. The class given is functional, Homo sapiens. In short, it runs like this:
as §1

Another assay addresses Tubulin (Sus scrofa, UniProt P02554+P02550). Put plainly: Ability to inhibit the binding of [3H]colchicine to porcine tubulin. It counts as protein assay.

Tubulin alpha chain, sequence (P02550 whole entry, looked up): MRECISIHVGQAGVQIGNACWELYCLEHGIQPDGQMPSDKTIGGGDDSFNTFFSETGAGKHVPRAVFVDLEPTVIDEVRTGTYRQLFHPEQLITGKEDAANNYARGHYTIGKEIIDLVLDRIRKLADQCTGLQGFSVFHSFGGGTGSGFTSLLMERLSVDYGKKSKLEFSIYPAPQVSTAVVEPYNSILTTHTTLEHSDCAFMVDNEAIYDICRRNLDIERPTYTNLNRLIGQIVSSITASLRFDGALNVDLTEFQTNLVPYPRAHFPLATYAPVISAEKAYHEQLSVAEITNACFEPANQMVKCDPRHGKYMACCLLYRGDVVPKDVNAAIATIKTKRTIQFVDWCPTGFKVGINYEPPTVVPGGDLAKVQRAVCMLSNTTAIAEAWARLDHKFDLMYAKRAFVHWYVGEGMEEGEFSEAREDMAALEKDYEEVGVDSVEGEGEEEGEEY

As a reminder, the IC50 is the concentration needed to halve the response being measured. The low end stands for greater potency in that assay, the high end for weaker potency in that assay. `COc1ccc(-c2cc(=O)c3c(OC)c(OC)c(OC)cc3o2)cc1`: in the assay on K562 [1], the IC50 was 42 µM.

Regarding `COc1ccc(-c2cc(=O)c3c(OC)c(OC)c(OC)cc3o2)cc1F`, the IC50 with K562 [1] and at Tubulin alpha chain was > 50 µM throughout.

Turning to `COc1cc2c(c(OC)c1OC)O/C(=C\c1cc(F)c(OC)c(F)c1)C2=O`, the half-maximal inhibitory concentration (IC50) in the assay with K562 [1] stood at 0.15 µM.

For `COc1cc2c(c(OC)c1OC)C(=O)/C(=C/c1cc(F)c(OC)c(F)c1)O2`, the IC50 in the assay on K562 [1] was > 50 µM.

Turning to `COc1ccc(-c2cc(=O)c3cc(OC)c(OC)c(OC)c3o2)cc1F`, the 50% inhibitory concentration (IC50) is 0.59 µM with K562 [1] and > 50 µM against Tubulin alpha chain.

For the compound `COc1ccc(/C=C(\C)C(=O)c2cc(OC)c(OC)c(OC)c2)cc1O`, the IC50 with K562 [1] was found to be 0.0002 µM; against Tubulin alpha chain, 0.5 µM. In addition, the Activity in the assay with K562 [2] is reported as 10; in the assay with K562 [3], 83; in the assay with K562 [4] it was 7.

On to `COc1ccc(/C=C2\Oc3c(cc(OC)c(OC)c3OC)C2=O)cc1O`, for which the IC50 with K562 [1] was 0.05 µM; at Tubulin alpha chain it was 22 µM; on Tubulin, 60 µM. Also, the Activity with K562 [2] was 17; in the assay with K562 [3], 69; in the assay on K562 [4], 14.

`COc1ccc(-c2cc(=O)c3cc(OC)c(OC)c(OC)c3o2)cc1`: it took 0.83 µM to reach half-maximal inhibition with K562 [1] (IC50).

With `COc1ccc(-c2cc(=O)c3cc(OC)c(OC)c(OC)c3o2)cc1O`, the IC50 in the assay on K562 [1] turned out to be 0.04 µM; on Tubulin alpha chain, 25 µM; on Tubulin, 40 µM. The Activity is 52 in the assay on K562 [2], 38 in the assay on K562 [3] and 11 in the assay on K562 [4].

With `COc1ccc(-c2cc(=O)c3c(OC)c(OC)c(OC)cc3o2)cc1O`, the half-inhibitory concentration (IC50) in the assay with K562 [1] was 22 µM; against Tubulin alpha chain, > 50 µM.

`COc1cc2c(c(OC)c1OC)O/C(=C\c1ccc(O)c(O)c1)C2=O`: the half-inhibitory concentration (IC50) with K562 [1] is 9.7 µM; at Tubulin alpha chain, > 50 µM. For the same compound, the Activity is recorded as 45 in the assay with K562 [2], 39 in the assay with K562 [3] and 16 with K562 [4].

In the case of `COc1ccc(/C=C2\Oc3cc(OC)c(OC)c(OC)c3C2=O)cc1`, the 50% inhibitory concentration (IC50) with K562 [1] was > 50 µM.

`COc1cc2c(c(OC)c1OC)C(=O)/C(=C/c1ccc(O)c(O)c1)O2`: the IC50 is 12 µM with K562 [1] and > 50 µM at Tubulin alpha chain. Besides, the Activity with K562 [2] was 57; in the assay on K562 [3] it was 25; in the assay on K562 [4], 18.

`COc1ccc(/C=C2\Oc3c(cc(OC)c(OC)c3OC)C2=O)cc1`: in the assay on K562 [1], the half-maximal inhibitory concentration (IC50) turned out to be 0.15 µM.

Regarding `COc1ccc(/C=C2\Oc3cc(OC)c(OC)c(OC)c3C2=O)cc1F`, the IC50 in the assay on K562 [1] and against Tubulin alpha chain was > 50 µM in each case.

Take `COc1ccc(/C=C2\Oc3cc(OC)c(OC)c(OC)c3C2=O)cc1O`: the figures for the half-maximal inhibitory concentration (IC50) with K562 [1] and at Tubulin alpha chain were 18 µM and > 50 µM, respectively.

Consider `COc1ccc(/C=C2\Oc3c(cc(OC)c(OC)c3OC)C2=O)cc1F`, for which the IC50 in the assay on K562 [1] was 0.11 µM; against Tubulin alpha chain, > 50 µM. The results for the Activity in the assay with K562 [2], with K562 [3] and with K562 [4] were 12, 77 and 11, respectively.
